According to ChEMBL document CHEMBL2146394, “Design and synthesis of pyrrolo[3,2-d]pyrimidine HER2/EGFR dual inhibitors: improvement of the physicochemical and pharmacokinetic profiles for potent in vivo anti-tumor efficacy” (Bioorg Med Chem, 2012):
One block for each compound: values may come before it.

Key:
Angiopoietin-1 receptor = Angiopoietin-1 receptor (Homo sapiens, UniProt Q02763); assay: Inhibition of TIE2 after 5 mins
In short: (§1)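 AlphaScreen tyrosine kinase assay: 50 mmol/L Tris-HCl pH 7.5, 5 mmol/L MnCl₂, 5 mmol/L MgCl₂, 0.01% Tween-20, 2 mmol/L DTT, biotinylated poly-Glu-Tyr (4:1), kinase-optimized enzyme, ATP and time (5–60 min). Seven compound concentrations, 0.01–10000 nmol/L, preincubated 5 min at room temperature. Stopped with EDTA plus streptavidin donor and PY-100 or PT66 acceptor beads; read after >12 h in the dark. Controls: no compound; no ATP.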

[1] = target: Mitogen-activated protein kinase kinase kinase 5 (Homo sapiens, UniProt Q99683); assay: Inhibition of N-terminal FLAG-tagged ASK1 expressed in baculovirus after 5 mins by scintillation counter
[2] = target: Proto-oncogene tyrosine-protein kinase Src (Homo sapiens, UniProt P12931); assay: Inhibition of Src after 5 mins; in short: as §1
Focal adhesion kinase 1 = Focal adhesion kinase 1 (Homo sapiens, UniProt Q05397); assay: Inhibition of full length N-terminal FLAG-tagged FAK expressed in baculovirus after 5 mins; in short: as §1
[3] = target: Insulin-like growth factor 1 receptor (Homo sapiens, UniProt P08069); assay: Inhibition of IGF-1R after 5 mins; in short: as §1
[4] = target: Tyrosine-protein kinase ZAP-70 (Homo sapiens, UniProt P43403); assay: Inhibition of ZAP70 after 5 mins; in short: as §1
[5] = target: Dual specificity protein kinase TTK (Homo sapiens, UniProt P33981); assay: Inhibition of N-terminal FLAG-tagged TTK expressed in baculovirus after 5 mins by scintillation counter
[6] = target: Inhibitor of nuclear factor kappa-B kinase subunit beta (Homo sapiens, UniProt O14920); assay: Inhibition of C-terminal FLAG-tagged IKKbeta expressed in baculovirus after 5 mins by scintillation counter
[7] = target: T1, Tyrosine-protein kinase Lyn (Homo sapiens, UniProt P07948); assay: Inhibition of LYN B after 5 mins; in short: as §1
T1 sequence (P07948 whole entry): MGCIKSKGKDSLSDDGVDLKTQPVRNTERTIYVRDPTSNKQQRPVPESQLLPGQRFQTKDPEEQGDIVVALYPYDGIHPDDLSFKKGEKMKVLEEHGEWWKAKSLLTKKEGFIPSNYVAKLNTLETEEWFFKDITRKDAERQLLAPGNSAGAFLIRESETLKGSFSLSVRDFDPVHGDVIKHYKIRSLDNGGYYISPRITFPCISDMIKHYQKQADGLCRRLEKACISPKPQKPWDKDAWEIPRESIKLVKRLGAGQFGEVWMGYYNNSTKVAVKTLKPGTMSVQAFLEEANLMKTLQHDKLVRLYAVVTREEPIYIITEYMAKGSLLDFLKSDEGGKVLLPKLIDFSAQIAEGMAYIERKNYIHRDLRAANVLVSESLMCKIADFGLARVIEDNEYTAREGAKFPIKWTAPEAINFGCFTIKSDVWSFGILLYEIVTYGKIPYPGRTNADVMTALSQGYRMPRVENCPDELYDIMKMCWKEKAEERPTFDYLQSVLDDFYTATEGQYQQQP

[8] = Antitumor activity against human 4-1ST cells xenografted in F344/N jcl-rnu rat at 12.5 mg/kg, po bid administered 14 days measured on day 31 relative to control; type: functional
In short: (§2)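 4-1ST human gastric tumour tissue from donor animals minced and implanted subcutaneously in nude mice or nude rats. Tumours of 200–300 mm³ used. Compounds in 0.5% (w/v) methylcellulose given orally twice daily at 10 mL/kg for 14 days; control got vehicle. Doses expressed as salt-free. Caliper volume (a×b²/2) measured blind 2–3 times weekly. T/C (%) versus control; five mice or eight rats per group.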

[9] = target: Mitogen-activated protein kinase 3 (Homo sapiens, UniProt P27361); assay: Inhibition of N-terminal FLAG-tagged ERK1 expressed in baculovirus after 5 mins by scintillation counter
Sequence of Mitogen-activated protein kinase 3 (P27361 whole entry): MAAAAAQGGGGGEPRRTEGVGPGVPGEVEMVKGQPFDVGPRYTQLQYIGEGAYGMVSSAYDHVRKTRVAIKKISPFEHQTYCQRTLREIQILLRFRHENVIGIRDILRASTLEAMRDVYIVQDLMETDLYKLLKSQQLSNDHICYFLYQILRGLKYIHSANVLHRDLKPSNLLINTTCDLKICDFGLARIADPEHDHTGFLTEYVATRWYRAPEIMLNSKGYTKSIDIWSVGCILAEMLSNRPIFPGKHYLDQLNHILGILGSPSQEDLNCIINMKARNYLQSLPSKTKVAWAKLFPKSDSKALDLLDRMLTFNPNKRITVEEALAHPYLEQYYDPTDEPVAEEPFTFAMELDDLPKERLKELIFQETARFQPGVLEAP

Aurora kinase B = Aurora kinase B (Homo sapiens, UniProt Q96GD4); assay: Inhibition of N-terminal His6-tagged Aurora B expressed in baculovirus after 5 mins by scintillation counter
[10] = target: Mitogen-activated protein kinase kinase kinase 1 (Homo sapiens, UniProt Q13233); assay: Inhibition of C-terminal FLAG-tagged MEKK expressed in baculovirus after 5 mins by scintillation counter
[11] = target: Serine/threonine-protein kinase PLK1 (Homo sapiens, UniProt P53350); assay: Inhibition of N-terminal FLAG-tagged PLK1 expressed in baculovirus after 5 mins by scintillation counter
Insulin receptor = Insulin receptor (Homo sapiens, UniProt P06213); assay: Inhibition of INSR after 5 mins; in short: as §1
[12] = Antitumor activity against human 4-1ST cells xenografted in BALB/c nu/nu mouse at 50 mg/kg, po bid administered 14 days measured on day 31 relative to control; type: functional; in short: as §2
[13] = Antitumor activity against human 4-1ST cells xenografted in F344/N jcl-rnu rat at 25 mg/kg, po bid administered 14 days measured on day 31 relative to control; type: functional; in short: as §2
[14] = target: Vascular endothelial growth factor receptor 2 (Homo sapiens, UniProt P35968); assay: Inhibition of N-terminal FLAG-tagged VEGFR2 cytoplasmic domain expressed in baculovirus after 5 mins; in short: as §1
[15] = Antitumor activity against human 4-1ST cells xenografted in BALB/c nu/nu mouse at 100 mg/kg, po bid administered 14 days measured on day 31 relative to control; type: functional; in short: as §2
[16] = target: Fibroblast growth factor receptor 1 (Homo sapiens, UniProt P11362); assay: Inhibition of FGFR1 after 5 min; in short: as §1
[17] = target: Cytoplasmic tyrosine-protein kinase BMX (Homo sapiens, UniProt P51813); assay: Inhibition of full length N-terminal FLAG-tagged BMX expressed in baculovirus after 5 mins; in short: as §1
Sequence of Cytoplasmic tyrosine-protein kinase BMX (P51813 whole entry): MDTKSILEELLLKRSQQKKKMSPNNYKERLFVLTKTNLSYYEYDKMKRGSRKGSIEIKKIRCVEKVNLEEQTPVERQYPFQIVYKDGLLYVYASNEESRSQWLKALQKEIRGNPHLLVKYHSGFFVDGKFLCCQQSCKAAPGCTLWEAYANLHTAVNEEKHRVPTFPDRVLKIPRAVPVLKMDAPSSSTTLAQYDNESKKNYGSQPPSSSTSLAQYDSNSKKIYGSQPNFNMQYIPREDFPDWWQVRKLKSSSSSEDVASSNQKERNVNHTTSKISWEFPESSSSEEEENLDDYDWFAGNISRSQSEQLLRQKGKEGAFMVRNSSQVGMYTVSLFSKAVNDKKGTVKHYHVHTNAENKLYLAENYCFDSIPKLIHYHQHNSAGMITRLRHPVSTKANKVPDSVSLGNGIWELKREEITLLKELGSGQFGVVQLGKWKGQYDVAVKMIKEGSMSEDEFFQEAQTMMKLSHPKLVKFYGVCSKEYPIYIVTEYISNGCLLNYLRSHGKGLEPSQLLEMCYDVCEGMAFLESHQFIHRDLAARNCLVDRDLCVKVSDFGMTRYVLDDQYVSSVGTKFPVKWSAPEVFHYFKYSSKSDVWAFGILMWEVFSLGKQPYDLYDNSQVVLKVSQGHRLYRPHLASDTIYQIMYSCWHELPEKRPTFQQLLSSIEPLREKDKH

[18] = target: Hepatocyte growth factor receptor (Homo sapiens, UniProt P08581); assay: Inhibition of c-Met after 5 mins; in short: as §1
[19] = target: Receptor tyrosine-protein kinase erbB-4 (Homo sapiens, UniProt Q15303); assay: Inhibition of HER4 cytoplasmic domain after 5 mins by scintillation counter
In short: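 HER4 cytoplasmic domain run as in the HER2/EGFR radiometric [γ-³²P]ATP filter assay: 5 min enzyme–compound preincubation, 10 min reaction at room temperature, TCA stop, scintillation count, nonlinear-regression IC₅₀.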

[20] = target: Dual specificity mitogen-activated protein kinase kinase 5 (Homo sapiens, UniProt Q13163); assay: Inhibition of N-terminal FLAG-tagged MEK5 expressed in baculovirus after 5 mins by scintillation counter
[21] = target: Serine/threonine-protein kinase B-raf (Homo sapiens, UniProt P15056); assay: Inhibition of N-terminal FLAG-tagged B-raf expressed in baculovirus after 5 mins by scintillation counter
[22] = target: Mitogen-activated protein kinase 14 (Homo sapiens, UniProt Q16539); assay: Inhibition of N-terminal FLAG-tagged p38alpha expressed in baculovirus after 5 mins by scintillation counter
[23] = target: Mitogen-activated protein kinase 8 (Homo sapiens, UniProt P45983); assay: Inhibition of N-terminal FLAG-tagged JNK1 expressed in baculovirus after 5 mins by scintillation counter
Sequence of Mitogen-activated protein kinase 8 (P45983 whole entry): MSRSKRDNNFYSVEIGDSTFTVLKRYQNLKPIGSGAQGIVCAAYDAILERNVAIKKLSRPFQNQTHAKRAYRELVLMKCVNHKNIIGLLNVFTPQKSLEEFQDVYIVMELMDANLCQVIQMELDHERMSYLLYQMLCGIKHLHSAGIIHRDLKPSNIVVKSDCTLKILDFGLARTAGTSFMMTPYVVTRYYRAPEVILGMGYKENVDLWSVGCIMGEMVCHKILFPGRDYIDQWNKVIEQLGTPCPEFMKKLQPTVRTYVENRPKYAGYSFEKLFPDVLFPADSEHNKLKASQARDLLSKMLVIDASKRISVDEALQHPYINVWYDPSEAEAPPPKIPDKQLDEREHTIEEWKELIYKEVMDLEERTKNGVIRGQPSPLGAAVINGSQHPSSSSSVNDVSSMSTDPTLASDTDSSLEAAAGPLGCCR

[24] = target: Mast/stem cell growth factor receptor Kit (Homo sapiens, UniProt P10721); assay: Inhibition of c-kit after 5 mins; in short: as §1
[25] = target: Tyrosine-protein kinase CSK (Homo sapiens, UniProt P41240); assay: Inhibition of CSK after 5 mins; in short: as §1
[26] = target: Glycogen synthase kinase-3 beta (Homo sapiens, UniProt P49841); assay: Inhibition of N-terminal FLAG-tagged GSK3beta expressed in baculovirus after 5 mins by scintillation counter
[27] = target: Fibroblast growth factor receptor 3 (Homo sapiens, UniProt P22607); assay: Inhibition of FGFR3 after 5 mins; in short: as §1
[28] = target: T1, Tyrosine-protein kinase Lyn; assay: Inhibition of LYN A after 5 mins; in short: as §1
[29] = target: Protein kinase C theta type (Homo sapiens, UniProt Q04759); assay: Inhibition of N-terminal FLAG-tagged PKCtheta expressed in baculovirus after 5 mins by scintillation counter
[30] = target: Mitogen-activated protein kinase kinase kinase 7 (Homo sapiens, UniProt O43318); assay: Inhibition of N-terminal FLAG-tagged TAK1 expressed in baculovirus after 5 mins by scintillation counter
Sequence of Mitogen-activated protein kinase kinase kinase 7 (O43318 whole entry): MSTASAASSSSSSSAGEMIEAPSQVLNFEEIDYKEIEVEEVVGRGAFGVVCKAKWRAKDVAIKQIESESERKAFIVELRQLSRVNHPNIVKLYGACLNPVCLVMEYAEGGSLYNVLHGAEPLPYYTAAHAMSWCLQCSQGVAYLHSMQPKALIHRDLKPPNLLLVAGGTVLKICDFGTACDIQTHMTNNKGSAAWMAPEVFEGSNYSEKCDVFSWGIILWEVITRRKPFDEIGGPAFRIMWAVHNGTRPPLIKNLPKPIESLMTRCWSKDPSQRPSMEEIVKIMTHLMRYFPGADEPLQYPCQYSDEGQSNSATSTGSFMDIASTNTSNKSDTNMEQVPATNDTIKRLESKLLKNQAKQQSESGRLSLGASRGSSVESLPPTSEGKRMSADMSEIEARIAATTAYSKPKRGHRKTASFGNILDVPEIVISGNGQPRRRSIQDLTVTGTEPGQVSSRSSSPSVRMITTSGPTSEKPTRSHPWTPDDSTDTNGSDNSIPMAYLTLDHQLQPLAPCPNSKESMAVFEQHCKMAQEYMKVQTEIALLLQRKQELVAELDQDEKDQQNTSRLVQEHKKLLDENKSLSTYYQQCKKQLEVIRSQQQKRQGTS

[31] = target: Dual specificity mitogen-activated protein kinase kinase 1 (Homo sapiens, UniProt Q02750); assay: Inhibition of N-terminal GST-tagged MEK1 after 5 mins by scintillation counter
[32] = target: Vascular endothelial growth factor receptor 1 (Homo sapiens, UniProt P17948); assay: Inhibition of VEGFR1 after 5 mins; in short: as §1
BT-474 [33] = assay: Growth inhibition of HER2 over-expressing human BT474 cells after 5 days; type: functional; conditions: BT-474, 120 h
In short: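 BT-474 cells kept in RPMI 1640 with 10% heat-inactivated FBS. Seeded at 3×10⁴ cells/well and allowed to attach overnight. Treated continuously with compound for 5 days. Live cells counted with a particle analyzer; GI₅₀ derived.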

[34] = target: Epidermal growth factor receptor (Homo sapiens, UniProt P00533); assay: Inhibition of human N-terminal DYKDDDD tagged EGFR cytoplasmic domain amino acid 669 to 1210 expressed in baculovirus after 5 mins by scintillation counter
Sequence of Epidermal growth factor receptor (P00533 whole entry, the tested form may be a part): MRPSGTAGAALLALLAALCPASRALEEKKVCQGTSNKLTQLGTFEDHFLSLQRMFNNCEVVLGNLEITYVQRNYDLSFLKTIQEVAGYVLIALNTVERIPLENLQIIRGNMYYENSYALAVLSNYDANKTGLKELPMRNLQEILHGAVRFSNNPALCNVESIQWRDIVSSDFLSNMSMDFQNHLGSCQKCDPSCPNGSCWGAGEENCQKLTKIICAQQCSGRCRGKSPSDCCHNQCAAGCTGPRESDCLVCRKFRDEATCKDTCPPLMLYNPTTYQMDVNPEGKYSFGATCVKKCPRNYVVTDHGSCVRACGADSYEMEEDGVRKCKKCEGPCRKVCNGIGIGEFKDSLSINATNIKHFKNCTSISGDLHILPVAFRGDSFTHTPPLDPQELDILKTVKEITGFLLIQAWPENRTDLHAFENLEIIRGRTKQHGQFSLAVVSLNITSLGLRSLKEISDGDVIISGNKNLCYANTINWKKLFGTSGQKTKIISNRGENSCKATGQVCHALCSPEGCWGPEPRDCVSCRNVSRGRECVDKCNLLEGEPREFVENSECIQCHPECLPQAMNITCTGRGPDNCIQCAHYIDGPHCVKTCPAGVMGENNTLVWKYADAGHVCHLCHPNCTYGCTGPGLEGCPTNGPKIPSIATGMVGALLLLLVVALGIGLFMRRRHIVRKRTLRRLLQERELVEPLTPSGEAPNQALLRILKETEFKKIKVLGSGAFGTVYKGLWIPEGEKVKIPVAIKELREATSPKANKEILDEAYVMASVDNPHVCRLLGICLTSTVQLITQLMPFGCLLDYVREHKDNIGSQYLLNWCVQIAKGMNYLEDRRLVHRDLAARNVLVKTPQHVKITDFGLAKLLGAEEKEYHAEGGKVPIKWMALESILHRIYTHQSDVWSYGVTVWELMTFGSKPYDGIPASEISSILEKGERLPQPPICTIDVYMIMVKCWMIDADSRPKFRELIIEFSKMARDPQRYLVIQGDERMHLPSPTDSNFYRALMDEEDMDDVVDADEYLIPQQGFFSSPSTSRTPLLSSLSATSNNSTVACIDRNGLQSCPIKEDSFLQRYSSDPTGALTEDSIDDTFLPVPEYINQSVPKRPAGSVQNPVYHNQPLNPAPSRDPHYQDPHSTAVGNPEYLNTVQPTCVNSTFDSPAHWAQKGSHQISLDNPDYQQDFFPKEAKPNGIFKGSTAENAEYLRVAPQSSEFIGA

BT-474 [35] = assay: Antitumor activity against human BT474 cells xenografted in BALB/c nu/nu mouse at 100 mg/kg, po bid administered 14 days measured on day 31 relative to control; type: functional
In short: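 BT-474 xenografts: 1×10⁷ cells in Matrigel implanted subcutaneously into the right flank of female BALB/c nu/nu mice. Estradiol dipropionate 0.25 mg given intramuscularly on days 0 and 7. Tumours of 200–300 mm³ used. Dosing 100 mg/kg orally bid in 0.5% methylcellulose for 14 days. Volume a×b²/2 by calipers. T/C (%) compared at day 31.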

[36] = Apparent permeability across apical to basolateral side in human Caco2 cells at 10 umol/L; type: ADME, cell-based; conditions: Caco-2
In short: (§3)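 Confluent Caco-2 monolayers on collagen-coated polycarbonate Transwell membranes. HBSS with 10 mmol/L HEPES, 15 mmol/L glucose and 1% BSA, pH 7.3–7.5. Compound dosed at 10 µmol/L apically (A→B) or basolaterally (B→A), 37 °C, 5% CO₂. Receivers sampled at 1 and 2 h; LC/MS/MS. Papp from receiver concentration slope; duplicates.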

[37] = target: Receptor tyrosine-protein kinase erbB-2 (Homo sapiens, UniProt P04626); assay: Inhibition of human N-terminal DYKDDDD tagged HER2 cytoplasmic domain amino acid 676 to 1255 expressed in baculovirus after 5 mins by scintillation counter
Sequence of Receptor tyrosine-protein kinase erbB-2 (P04626 whole entry, the tested form may be a part): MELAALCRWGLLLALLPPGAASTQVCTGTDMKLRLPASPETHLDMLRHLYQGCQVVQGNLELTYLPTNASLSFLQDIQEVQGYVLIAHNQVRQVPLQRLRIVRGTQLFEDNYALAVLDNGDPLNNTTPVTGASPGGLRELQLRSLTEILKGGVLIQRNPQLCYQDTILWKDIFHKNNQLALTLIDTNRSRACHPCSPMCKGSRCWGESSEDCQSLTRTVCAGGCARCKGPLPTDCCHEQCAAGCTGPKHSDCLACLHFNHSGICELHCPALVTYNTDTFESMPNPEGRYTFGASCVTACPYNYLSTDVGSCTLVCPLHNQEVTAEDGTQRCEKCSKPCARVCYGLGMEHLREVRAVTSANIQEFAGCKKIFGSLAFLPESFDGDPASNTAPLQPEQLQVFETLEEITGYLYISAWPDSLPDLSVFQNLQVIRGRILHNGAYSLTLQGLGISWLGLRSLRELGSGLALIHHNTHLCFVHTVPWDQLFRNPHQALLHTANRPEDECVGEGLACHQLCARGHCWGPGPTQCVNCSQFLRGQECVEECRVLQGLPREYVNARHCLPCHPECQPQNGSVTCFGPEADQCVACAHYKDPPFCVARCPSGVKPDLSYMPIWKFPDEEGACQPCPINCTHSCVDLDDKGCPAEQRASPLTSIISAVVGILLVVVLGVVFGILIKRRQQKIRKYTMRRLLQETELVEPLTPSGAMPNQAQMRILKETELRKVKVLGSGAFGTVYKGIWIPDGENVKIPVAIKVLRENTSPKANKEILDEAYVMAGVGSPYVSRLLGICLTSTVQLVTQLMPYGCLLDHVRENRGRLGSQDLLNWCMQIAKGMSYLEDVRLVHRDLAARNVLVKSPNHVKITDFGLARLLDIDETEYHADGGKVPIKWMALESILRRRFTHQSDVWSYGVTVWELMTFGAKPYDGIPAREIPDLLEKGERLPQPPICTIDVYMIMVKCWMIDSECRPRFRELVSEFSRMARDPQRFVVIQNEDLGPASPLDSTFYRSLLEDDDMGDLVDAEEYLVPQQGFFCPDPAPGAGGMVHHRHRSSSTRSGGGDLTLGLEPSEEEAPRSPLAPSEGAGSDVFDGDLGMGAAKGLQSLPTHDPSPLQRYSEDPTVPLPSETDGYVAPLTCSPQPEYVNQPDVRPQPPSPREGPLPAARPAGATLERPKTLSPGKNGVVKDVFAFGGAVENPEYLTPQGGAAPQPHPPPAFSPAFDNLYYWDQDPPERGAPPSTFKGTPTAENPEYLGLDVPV
In short: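 FLAG-purified HER2 cytoplasmic domain in 50 mmol/L Tris-HCl pH 7.5, 5 mmol/L MnCl₂, 0.01% Tween-20, 2 mmol/L DTT, with poly-Glu-Tyr (4:1) and [γ-³²P]ATP. Compound and enzyme preincubated 5 min at room temperature; reaction started with ATP, 10 min at room temperature. Stopped with 10% TCA, filter-harvested, washed with 3% phosphoric acid, scintillation counted.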

[38] = Metabolic stability in human hepatic microsomes at 1 umol/L after 20 mins; type: ADME; conditions: liver microsomes, read-out: Stability
In short: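 Human liver microsomes (0.2 mg/mL protein) with 1 µmol/L compound in 50 mmol/L phosphate pH 7.4 plus an NADPH-generating system (glucose-6-phosphate, β-NADP⁺, G6PDH, MgCl₂). Incubated at 37 °C for 0 and 20 min, stopped with acetonitrile, duplicates. Remaining compound measured by HPLC with photodiode array detection.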

[39] = Metabolic stability in mouse hepatic microsomes at 1 umol/L after 20 mins; type: ADME; conditions: liver microsomes, read-out: Stability
[40] = Apparent permeability across basolateral to apical side in human Caco2 cells at 10 umol/L; type: ADME, cell-based; conditions: Caco-2; in short: as §3

GI50 (BT-474 [33]): 48 nM
IC50 [37]: 11 nM
microsomal CLint at 1 µM [38]: 42 µL/min/mg
microsomal CLint at 1 µM [39]: 35 µL/min/mg
SMILES: CC(C)S(=O)(=O)CC(=O)NCCn1ccc2ncnc(Nc3ccc(Oc4cccc(C(F)(F)F)c4)c(Cl)c3)c21

GI50 (BT-474 [33]): 36 nM
IC50 [34]: 31 nM
IC50 [37]: 8.5 nM
microsomal CLint at 1 µM [38]: 26 µL/min/mg
microsomal CLint at 1 µM [39]: 22 µL/min/mg
SMILES: CCS(=O)(=O)CC(=O)NCCn1ccc2ncnc(Nc3ccc(Oc4cccc(C(F)(F)F)c4)c(Cl)c3)c21

The next lines start with the compound.

SMILES: CC(C)(C(=O)NCCn1ccc2ncnc(Nc3ccc(Oc4cccc(Cl)c4)c(Cl)c3)c21)S(C)(=O)=O.Cc1ccc(S(=O)(=O)O)cc1
IC50 (Angiopoietin-1 receptor): > 10000 nM
IC50 [1]: > 10000 nM
IC50 [2]: > 10000 nM
IC50 (Focal adhesion kinase 1): > 10000 nM
IC50 [3]: > 10000 nM
IC50 [4]: > 10000 nM
IC50 [5]: > 10000 nM
IC50 [6]: > 10000 nM
IC50 [7]: 3300 nM
T/C [8]: 41%
IC50 [9]: > 10000 nM
IC50 (Aurora kinase B): 500 nM
IC50 [10]: > 10000 nM
IC50 [11]: > 10000 nM
IC50 (Insulin receptor): > 10000 nM
T/C [12]: 41%
T/C [13]: -1%
IC50 [14]: > 10000 nM
T/C [15]: 0%
IC50 [16]: > 10000 nM
IC50 [17]: > 10000 nM
IC50 [18]: 3900 nM
IC50 [19]: 160 nM
IC50 [20]: > 10000 nM
IC50 [21]: > 10000 nM
IC50 [22]: > 10000 nM
IC50 [23]: > 10000 nM
IC50 [24]: > 10000 nM
IC50 [25]: 5100 nM
IC50 [26]: > 10000 nM
IC50 [27]: > 10000 nM
IC50 [28]: 3600 nM
IC50 [29]: > 10000 nM
IC50 [30]: > 10000 nM
IC50 [31]: 980 nM
IC50 [32]: > 10000 nM

SMILES: CS(=O)(=O)CC(=O)NCCn1ccc2ncnc(Nc3ccc(Oc4cccc(C(F)(F)F)c4)c(Cl)c3)c21
GI50 (BT-474 [33]): 5.2 nM
IC50 [34]: 15 nM
T/C (BT-474 [35]): 80%
Papp A→B at 10 µM [36]: 0.52 ×10⁻⁶ cm/s
IC50 [37]: 6.3 nM
microsomal CLint at 1 µM [38]: 18 µL/min/mg
microsomal CLint at 1 µM [39]: 11 µL/min/mg
Papp B→A at 10 µM [40]: 8.29 ×10⁻⁶ cm/s

SMILES: CC(C(=O)NCCn1ccc2ncnc(Nc3ccc(Oc4cccc(Cl)c4)c(Cl)c3)c21)S(C)(=O)=O (configuration not stated)
GI50 (BT-474 [33]): 32 nM
IC50 [34]: 9.8 nM
IC50 [37]: 4.1 nM
microsomal CLint at 1 µM [38]: 4 µL/min/mg

SMILES: CC(C(=O)NCCn1ccc2ncnc(Nc3ccc(Oc4cccc(C(F)(F)F)c4)c(Cl)c3)c21)S(C)(=O)=O (configuration not stated)
GI50 (BT-474 [33]): 34 nM
IC50 [34]: 18 nM
IC50 [37]: 7.1 nM
microsomal CLint at 1 µM [38]: 30 µL/min/mg
microsomal CLint at 1 µM [39]: 33 µL/min/mg
